MEKK2 mut-MEK5: signal of MEK5 binding to mutant human MEKK2 PB1 domain | bead flow cytometry, Alexa488-MEK5 binding to MEKK2 mutant | percent response, % at 10 µM | 290,000 tested, 0.35% active | AID 1530; in the data active = percent response above about 24%, passing the limit was not always enough
MEKK3 PB1 HTS: modulators (inhibitors or enhancers) of MEK5 binding to human MEKK3 PB1 domain | Q99759 | bead-based flow cytometry, Alexa488-MEK5 binding to MEKK3; actives lie on both sides; 0 = blocked by unlabeled MEK5, 100 = vehicle | binding response (% of control), % at 10 µM | 290,000 tested, 1.4% active;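 active = binding response more than 3 SD above or below the average of its plate-row segment, actives on both sides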;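 note: Alexa488 bead fluorescence after subtracting the streptavidin-only scavenger bead signal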
PREPL inh: inhibits the human prolyl oligopeptidase-like enzyme. 320,000 tested, 0.68% active. recombinant PREPL, fluorescence polarization activity-based probe. inhibition, % at 5.96 µM; in the data active = inhibition above about 43%;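 note: 0% = enzyme with DMSO and 100% = wells lacking enzyme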
MEKK2wt PB1 HTS: raises or lowers MEK5 binding to wildtype human MEKK2 PB1 domain. Q9Y2U5. bead flow cytometry, Alexa488-MEK5 binding to MEKK2 WT; actives lie on both sides. binding response (% of control), % at 10 µM. 290,000 tested, 1.1% active. AID 1531; in the data active = binding response below about 67% or above about 130%
Apaf-1 inh: human Apaf-1 inhibition. O14727. reconstituted apoptosome caspase-3 activity, DEVD-Rh110 fluorescence. inhibition, % at 20 µM. 330,000 tested, 0.71% active. AID 489030; active = inhibition of at least 40% at 20 µM;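 note: plate controls were DMSO wells for no effect and DEVD-CHO caspase inhibitor wells for full effect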
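System: reconstituted apoptosome with Apaf-1, cytochrome c, caspase-9, procaspase-3, dATP; Signal: Rh110 fluorescence intensity; Schedule: 30 min compound preincubation, 50 min activation, room temperature; Reagent: cytochrome c trigger plus (Z-DEVD)2-Rh110 caspase-3 substrate.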
UBC13 inh: blocks human UBC13 polyubiquitin chain formation; P61088; TR-FRET; inhibition, % at 20 µM; 330,000 tested, 0.47% active; in the data active = inhibition above about 45%, passing the limit was not always enough
Apaf-1 inh conf: confirmation of Apaf-1 inhibitors; shares compounds with Apaf-1 inh; reconstituted apoptosome, caspase-3 DEVD-Rh110 fluorescence; inhibition, % at 20 µM; 1,800 tested, 25% active; AID 504614;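 active = mean inhibition of at least 40% at 20 µM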;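 note: plate controls were DMSO wells for no effect and DEVD-CHO caspase inhibitor control wells for full effect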
Rh110 interf inh: interferes with Rh110 fluorescence, flagging false Apaf-1 inhibitors; shares compounds with Apaf-1 inh; Rh110 fluorescence interference, quenched caspase reaction; activation (fluorescence interference), % at 20 µM; 1,800 tested, under 10 active; AID 504615;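 active = signal rise of 40% or more at 20 µM, treated as a fluorescence artifact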
Fluor interf inh: Apaf-1 inhibitor counter-screen fluorescence artifact; 460 tested, under 10 active; fluorescence interference counterscreen, Apaf-1 assay format; shares compounds with Apaf-1 inh; IC50, µM; call rule not given here
Starred values were filed as active, the others as inactive; ? = inconclusive; . = not tested or not shown. Compounds with a hit are over-represented: about 3.1% of the library has one in this group of screens.

SMILES | MEKK2 mut-MEK5 | MEKK3 PB1 HTS | PREPL inh | MEKK2wt PB1 HTS | Apaf-1 inh | UBC13 inh | Apaf-1 inh conf | Rh110 interf inh | others
Cc1nc2ccccc2c(=O)n1NC(=O)c1ccccc1Br | 6 | 106 | -14 | 105 | -3 | 9 | . | .
c1csc(Cc2nn3c(-c4n[nH]c5c4CCC5)nnc3s2)c1 | 0 | 98 | 4 | 93 | 41* | -8 | 34 | 7
CCCCN(C(=O)c1ccc(-c2ccc(Cl)cc2)o1)c1c(N)n(CCC)c(=O)[nH]c1=O | . | . | 5 | . | 1 | -6 | . | .
COCCn1c(SCc2ccc(F)cc2)nc2c1c(=O)[nH]c(=O)n2C | 1 | 104 | 14 | 102 | 12 | -4 | . | .
Cc1ccc2c(c1)C1(C)C(C(C)(C)N2C=O)C1(Cl)Cl (centres undefined) | -1 | 102 | 1 | 100 | -10 | 0 | . | .
CC(OC(=O)C1CC(=O)N(Cc2ccco2)C1)C(=O)Nc1ccccc1[N+](=O)[O-] (centres undefined) | . | . | 6 | . | -5 | 6 | . | .
CCCCCOC(=O)c1c(N)n(CCOC)c2nc3ccccc3nc12 | 0 | 97 | 21 | 93 | 94* | -15 | 27 | 13
CN1C(=O)CC(Nc2cccc3cccc(N)c23)C1=O (centres undefined) | -3 | 84 | 6 | 91 | 54* | -13 | 12 | 3
COc1cccc2nc3cc(C)c(C)cc3nc12 | 8 | 100 | 27 | 102 | 84* | -44 | 22 | 7
CN(C(=O)CSc1nnnn1C)C1(C#N)CCCCC1 | . | . | -2 | . | -6 | 4 | . | .
O=C(C[n+]1cccc2ccccc21)c1ccc([N+](=O)[O-])cc1 | -2 | 86 | 27 | 89 | 7 | -13 | . | .
CSc1c(CC(=O)NCCCO)n(Cc2ccccc2)c2ccccc12 | 1 | 99 | 11 | 104 | -7 | -1 | . | .
CC(C)Oc1ccc(C(=O)NCC(=O)N2CCN(S(=O)(=O)/C=C/c3ccccc3)CC2)cc1 | . | . | 5 | . | 3 | -2 | . | .
COc1ccc2c(c1)Cc1sc(NC(=O)c3cccnc3)nc1-2 | -8 | 103 | 17 | 98 | 89* | -44 | 30 | 4
COc1ccc(S(=O)(=O)N(C)CC(=O)NCCCn2ccnc2)cc1Cl | -2 | 98 | 10 | 94 | -1 | 0 | . | .
C=CCN1C(=O)C(C)(C)N(C(=O)c2cccc([N+](=O)[O-])c2)c2ccccc21 | 12 | 100 | 15 | 99 | 1 | 6 | . | .
C/C(=N\NC(=O)Cc1cc(=O)[nH][nH]1)c1cccc([N+](=O)[O-])c1 | -5 | 87 | 4 | 91 | 51* | -19 | 11 | -2
C=CCN1C(=O)c2ccccc2Sc2ccc(C(=O)NCC(OC)OC)cc21 | 1 | 105 | 9 | 102 | 9 | -2 | . | .
COc1ccc2c(c1)Cc1sc(NC(C)=O)nc1-2 | 1 | 104 | 18 | 106 | 73* | -16 | 16 | -4
C/C=N/NC(=O)c1cc(Br)ccc1O | 15 | 102 | 18 | 105 | 57* | -2 | 3 | 9
COc1ccc2c(c1)Cc1sc(NC(=O)c3ccco3)nc1-2 | 3 | 104 | 13 | 104 | 85* | -50 | 56* | 5 | Fluor interf inh=>100
FC(F)(F)C1=Nc2cccc3cccc(c23)N1 | . | . | . | . | 66* | -46 | 63* | 4 | Fluor interf inh=>100
O=c1[nH]c(Nc2ccc(F)cc2)cc2ccccc12 | 5 | 104 | 31 | 104 | 95* | -18 | 91* | 8 | Fluor interf inh=>100
COc1cc(/C=N/NC(N)=S)ccc1OC(=O)c1ccc(C)cc1 | -3 | 100 | 41 | 91 | 13 | -3 | . | .
CN=C1N(C)C[C@@H]2[C@@H]3C(=O)N(C)C(=O)[C@@H]3[C@](C)(C(=O)OC)N12 | . | . | . | . | -1 | . | . | .
SMILES | MEKK2 mut-MEK5 | MEKK3 PB1 HTS | PREPL inh | MEKK2wt PB1 HTS | Apaf-1 inh | UBC13 inh | Apaf-1 inh conf | Rh110 interf inh | others
CC1C2NC(=O)N(Cc3ccccc3)C1(C)Oc1ccccc12 (centres undefined) | -21 | 94 | 9 | 81 | 1 | 1 | . | .
O=C(OCC(=O)N1CCN(c2ccccc2)CC1)C1CCCN1S(=O)(=O)c1ccc(Cl)cc1 (centres undefined) | . | . | . | . | 0 | 1 | . | .
C#CCN(CC=C)C(=O)c1ccc2nc(C3CCCCC3)oc2c1 | 7 | 102 | -3 | 107 | 0 | 12 | . | .
COc1ccccc1N(/N=C1\Sc2ccccc2C1=O)C(C)=O | -2 | 98 | 18 | 97 | 83* | -28 | 73* | 4 | Fluor interf inh=>100
c1ccc(-c2nc3c([nH]2)CCc2nonc2-3)cc1 | 4 | 103 | 3 | 97 | -1 | 9 | . | .
COc1ccc(-n2c3nc4ccccc4nc3c3c(=N)oc(C)nc32)cc1 | 5 | 105 | 5 | 105 | 96* | -9 | 67* | 6 | Fluor interf inh=>100
Oc1ccc(/C=N\Nc2cc(N3CCOCC3)nc(N3CCOCC3)n2)c(O)c1 | 0 | 110 | 7 | 102 | 85* | -22 | 60* | 7 | Fluor interf inh=>100
CCCCc1c(C)nn(-c2nnc3c4ccccc4n(CC)c3n2)c1C | 0 | 98 | 5 | 99 | 47* | -18 | 23 | 10
CN1C(=O)c2cccc3c(S(N)(=O)=O)ccc1c23 | 3 | 105 | -4 | 104 | -14 | 0 | . | .
O=C(NCCO)c1ccc2nc(-c3ccco3)c(-c3ccco3)nc2c1 | 5 | 101 | 17 | 100 | 78* | -7 | 23 | 1
COc1ccc(OC)c(CC(NC(C)=O)C(=O)NC2CCN(S(=O)(=O)c3ccc(NC(C)=O)cc3)CC2)c1 (centres undefined) | 11 | 106 | 8 | 110 | -7 | 3 | . | .
Oc1cccc(C=Nc2cccc3ccccc23)c1O | -9 | 82 | 28 | 86 | 74* | -71 | 11 | 4
CCN1/C(=C/c2ccc3cc(C)ccc3[n+]2CC)Sc2ccc3sccc3c21 | . | . | 39 | . | 62* | ? | 60* | -9 | Fluor interf inh=>100

Screens from PubChem BioAssay.
